An excerpt weighted towards active compounds, which were near 1.7% of everything screened.
CaV13 ICDI inh: Disruptors of the CACNA1D IQ motif to Ca2+-dependent inactivation inhibitor domain association, primary screening, Förster resonance energy transfer in intact living …. inhibition, % at 12.3 µM. actives 0.098% (n = 340,000). AID 743397. HEK cells, CFP/YFP FRET ICDI-IQ, plate reader, 10 min; percent FRET-ratio fall versus neutral wells;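 active = mean replicate inhibition of at least 30% and at least 1% of replicates passing that level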;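 also: 0% = median of the neutral control wells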
F508del corr: CFTR F508del correction in bronchial cells. CFBE cells, YFP halide quenching; stimulated with forskolin plus potentiator P3; % fluorescence drop versus neutral controls. activity (quench increase), % at 7.58 µM. actives 0.36% (n = 350,000). AID 720511;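 active = mean added fluorescence quench of at least 8% versus neutral control, with both replicates also reaching 8%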;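 also: cells transiently co-express mutant CFTR-F508del with the halide-sensitive YFP; corrector assay measuring rescue of mutant channel to the surface after 24 h compound exposure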
Cneo AK release: causes C. neoformans cell lysis; adenylate kinase release luminescence, 4 h; normalised: neutral wells 0, clomiphene wells 100; lysis activity, % at 15 µM; actives 0.2% (n = 360,000);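 active = mean lysis activity across replicates of at least 80%, whatever share of replicates individually reach that level; inactive = mean lysis activity below 80%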
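Assay system: C. neoformans cells. Amount: yeast cell density of 5 × 10^6 cells/mL. Technique: AK luminescence. Buffer or medium: YPD. Times: static 4 h at 37 °C with compound, 1 h detection. Dosing: single-point compound dose. Read-out: lysis from increased AK signal.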
rRNA inh HTS: inhibitors of bacterial rRNA selective over humanized ribosomes | GFP signal change (wild-type ribosome), % (no concentration beside the values) | actives 1.6% (n = 350,000) | E. coli WT GFP vs humanized-ribosome RFP mutants, fluorescence, 24 h; hits give low values; DMSO median 0, no signal -100;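 active = significant combined selectivity score with lowered wild-type GFP, culture density cut under 30%, mutant RFP and density less affected; inactive = any of these conditions unmet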
Numbers without * were called inactive; . = no result shown.

SMILES	CaV13 ICDI inh	F508del corr	Cneo AK release	rRNA inh HTS
O=C(C[C@@H]1CC[C@H](NC(=O)CN2CCOCC2)[C@@H](CO)O1)NC1CCCCC1	.	-1	-3	0
CCOC(=O)c1c(CSC(=N)N)n(-c2ccc(C)cc2)c2cc(Br)c(OC(C)=O)cc12	-4	.	3	.
CN(C)/C=C/C(=O)c1c(F)cccc1F	94*	0	.	10
Cc1cc(N/N=C/c2ccccc2O)c2ccccc2n1	-6	16*	-1	-51
COc1ccc(NC(=O)c2sccc2-n2cccc2)cc1	6	-1	1	-31*
COc1cccc(NC(=O)CN(C)C(=O)Cn2[nH]c(=O)c3ccccc3c2=O)c1	-6	-4	-1	-8
COC(=O)c1ccccc1-c1ccc(/C=N/NC(=O)c2cc3ccccc3o2)o1	-8	.	2	.
CC(C)C[C@@H]1COc2cccc(N3CCCC3)c2S(=O)(=O)N1	-7	2	.	-28*
CCOC(=O)c1cc2c(=Cc3ccc(N(C)C)cc3)c3ccccc3n2[n+]1C	-12	9.9*	.	-53
C[C@@H]1CN([C@@H](C)CO)C(=O)Cc2cc(NC(=O)C3CC3)ccc2O[C@@H]1CN(C)Cc1ccccc1	.	1	1	-2
O=C(NC1CCCc2c1cnn2-c1ccc(F)cc1F)c1ccccc1N1CCOCC1 (stereo not drawn)	-10	4	1	-29*
COc1ccc(CN2[C@@H]3CN(C(=O)CC(F)(F)F)c4ccccc4[C@@H]3[C@@H]2CO)cc1	.	-2	-2	0
S=C(NCCN1CCOCC1)Nc1ccc(-c2nc3ccccc3[nH]2)cc1	3	-1	.	-24*
C[C@@H]1CCCCO[C@@H](CN(C)C(=O)Cc2ccccc2)[C@@H](C)CN([C@@H](C)CO)C(=O)c2cc(NS(=O)(=O)c3ccccc3)ccc2O1	.	-2	0	-1
CO[C@@H]1CN(C)C(=O)c2ccc(NC(=O)Nc3cccc(F)c3)cc2OC[C@@H](C)NC[C@@H]1C	.	2	-2	-1
O=C(COC(=O)C1CCN(C(=O)c2ccc(Cl)cc2)CC1)Nc1ccccc1F	-16	-1	0	-17*
O=C(C1CC1)N1CC(=O)N2[C@H](C1)[C@H](c1ccc(C#Cc3cccc(F)c3)cc1)[C@@H]2CO	.	8	.	-13
Cn1nc(CC#N)c2c(=N)n(N)cnc21	-6	2	-1	23
Cc1nc(-c2ccccn2)sc1C(=O)Nc1ccc(F)cc1	-5	.	-1	.
N=C1SCC(=O)N1c1ncc(Cc2ccc(F)cc2)s1	-4	1	15	-47*
Cc1ccc(NC(=S)Nc2cc(-c3ccccc3)[nH]n2)cc1Cl	-4	-1	2	-20*
N#Cc1cc2ccc(N3CCOCC3)cc2cc1C#N	-6	-3	-10	-34*
COc1cccc(-c2ccc([C@@H]3[C@@H](CO)N4C(=O)CN(C(=O)C5CCOCC5)C[C@@H]34)cc2)c1	.	-1	.	1
COc1ccc(NC(=O)Nc2ccc3c(c2)C(=O)N([C@H](C)CO)C[C@H](C)[C@H](CN(C)S(=O)(=O)c2ccc(Cl)cc2)OCCCC[C@@H](C)O3)cc1	.	0	4	3
C[C@@H]1CN([C@@H](C)CO)C(=O)c2cc(-c3cccc(F)c3)cnc2O[C@@H]1CN(C)C(=O)C1CC1	.	-3	.	6
SMILES	CaV13 ICDI inh	F508del corr	Cneo AK release	rRNA inh HTS
COc1cccc(-c2ccc3c(c2)[C@@H]2[C@@H](CCN2S(=O)(=O)c2ccccc2F)[C@@H](CO)N3C)c1	.	5	-40	1
Cc1noc(C)c1C(=O)NC(C)c1ccc(Cl)cc1Cl (stereo not drawn)	7	1	-2	10
COC(=O)[C@@]1(C)[C@H]2C(=O)N(Cc3ccccc3)C(=O)[C@H]2[C@H]2CN=C(SCc3ccc(C#N)cc3)N21	-5	0	1	-2
CCC(=O)N1CCCCN2[C@H](CO)[C@H](c3ccc(/C=C/c4ccccc4)cc3)[C@@H]2C1	.	-3	1	-54
CC[n+]1c(/C=C2\Sc3ccccc3N2C)ccc2cccc(C)c21	-173	18*	-8	69
Cc1noc(C)c1NC(=O)N(C)C[C@@H]1OCCCC[C@H](C)Oc2ccc(NC(=O)c3ccccc3)cc2C(=O)N([C@@H](C)CO)C[C@H]1C	.	0	20	-1
O=C(COC(=O)c1ccc(Cl)nc1)NCCc1ccc(Cl)cc1	-6	-5	-2	4
CCc1nc(SCC(=O)c2ccccc2)c2ccccc2n1	39*	0	0	0
CCCNC(=O)N1CC2(CN(Cc3ccc(OC)cc3)C2)c2c(n(C)c3cc(OC)ccc23)[C@H]1CO	.	5	.	-5
O=C(NCCN1CCCCC1)Nc1ccc(Br)cc1	8	-4	0	-32*
O=C(CC(=O)c1cc(Cl)ccc1O)c1ccccc1	-8	0	1	-27*
COc1ccc2c3c([nH]c2c1)[C@H](CO)N(C(=O)Nc1ccc(F)cc1)CC31CN(C(=O)c2ccccc2F)C1	.	-1	.	3
O=C(CSC1=NCCN1)Nc1cccc([N+](=O)[O-])c1	-3	10*	6	-8
Cc1noc(C)c1NC(=O)N(C)C[C@@H]1Oc2ccc(NC(=O)NC(C)C)cc2CC(=O)N([C@H](C)CO)C[C@H]1C	.	2	102*	2
CC(O)CNCCCOc1ccc(Cl)cc1C(C)(C)C (stereo not drawn)	-4	-4	.	-41*
COc1cc(C2C3=C(CC(C)(C)CC3=O)NC3=C2C(=O)c2ccccc23)ccc1O (stereo not drawn)	-3	0	3	-31*
Cn1c(Cn2c(=O)sc3ccccc32)nnc1SCC(=O)NCc1ccco1	-2	0	-1	7
C=CCOC(=O)c1cn(CC)c2nc(C)ccc2c1=O	9	1	1	-25*
O=C(Nc1ccc(F)cc1)N1CC(=O)N2[C@H](C1)[C@H](c1ccc(Br)cc1)[C@@H]2CO	.	-3	.	0
C[C@@](Cc1ccc(O)c(O)c1)(NN)C(=O)O	-5	8.4*	0	.
Cc1ccc(C2=NS(=O)(=O)N(C)C(C(=O)Nc3cc(C)n(CC(=O)N4CCC(C)CC4)n3)=C2)cc1	-13	0	-9	-29*
Cc1ccccc1S(=O)(=O)NCC[C@H]1CC[C@H](NC(=O)C2CC2)[C@H](CO)O1	.	0	-8	1
Cn1c(SCC(=O)N2CCCC2)nc2ccccc21	8	1	.	8
CCOc1c2ccc(C(=O)NCc3ccc(C)cc3)cc2nn1CC	-5	0	4	-11
COc1ccccc1Nc1ncnc2c1c(C)c(C)n2CCCN(C)C	-19	-3	0	6
CNC[C@@H]1Oc2ncc(Br)cc2C(=O)N([C@@H](C)CO)C[C@H]1C	.	-1	-3	6
C/C=C/c1ccc([C@@H]2[C@@H](CNC(=O)C3CC3)N(C(=O)CC)[C@H]2CO)cc1	.	-3	93*	-3

Bioassay records (PubChem BioAssay)
